From PMC7196279 (Biomedicine & pharmacotherapy = Biomedecine & …, 2020)
Like-named read-outs stand apart in the source and are kept apart here. Bridges are numbered along the chain shown (N, C = ends). Where no end group is shown, it is not given here.

How the values were obtained:
[1] = biological target: T1, macaque oxytocin receptor (qOTR) (Macaca mulatta, UniProt P56494); experiment: Ca2+ mobilization assay; type: cell-based
T1 sequence (P56494 1-389): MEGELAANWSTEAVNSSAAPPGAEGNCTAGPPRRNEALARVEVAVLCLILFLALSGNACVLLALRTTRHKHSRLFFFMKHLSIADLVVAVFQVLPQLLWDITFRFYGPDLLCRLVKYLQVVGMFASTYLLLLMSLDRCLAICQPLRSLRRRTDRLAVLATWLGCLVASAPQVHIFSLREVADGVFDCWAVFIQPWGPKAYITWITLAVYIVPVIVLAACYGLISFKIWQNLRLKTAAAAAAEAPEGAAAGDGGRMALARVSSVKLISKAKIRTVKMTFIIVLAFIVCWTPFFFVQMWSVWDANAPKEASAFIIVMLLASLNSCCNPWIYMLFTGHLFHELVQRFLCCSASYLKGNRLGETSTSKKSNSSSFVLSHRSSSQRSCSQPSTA

[2] = tested on: Ca^2+-activated K^+ channels; type: cell-based, Chinese hamster; conditions: qOT receptor CHO cells; for inhibition of AVP induced hyperpolarization / inhibition of Leu^8-OT induced hyperpolarization / inhibition of Pro^8-OT induced hyperpolarization: inhibitor pretreatment
Summary of the method: (§1)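 Receptor-expressing CHO-K1 cells were loaded with FMP Blue in Locke's buffer (pH 7.4) at 37 °C for 35 min. Paxilline, TRAM-34 and/or apamin were then added, followed by 10 min more incubation. Baseline was read for 60 s, then log concentrations of agonist were added and ex 530/em 565 nm was read every 2 s for 200 s. NS-1619 or SKA-31 stimulation followed paxilline (30 μM) or TRAM-34 pretreatment respectively. Response was FMIN − F0. N = 3 experiments, 10 replicates per dose.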

[3] = tested on: Ca^2+-activated K^+ channels; type: cell-based, Chinese hamster; conditions: hOT receptor CHO cells, inhibitor pretreatment
[4] = tested on: Ca^2+-activated K^+ channels; conditions: mOT receptor CHO cells, cited from earlier work
[5] = tested on: Ca^2+-activated K^+ channels; conditions: hOT receptor CHO cells, cited from earlier work
[6] = tested on: Ca^2+-activated K^+ channels; type: cell-based, Chinese hamster; conditions: mOT receptor CHO cells, inhibitor pretreatment
[7] = tested on: Ca^2+-activated K^+ channels; type: cell-based, Chinese hamster; conditions: tOT receptor CHO cells; for inhibition of AVP induced hyperpolarization / inhibition of Leu^8-OT induced hyperpolarization / inhibition of Pro^8-OT induced hyperpolarization: inhibitor pretreatment
Summary of the method: as §1

[8] = tested on: sarco/endoplasmic reticulum calcium ATPase (SERCA); type: cell-based; conditions: all four lines, thapsigargin pretreatment 1 μM final concentration
Summary of the method: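 Fluo-3 AM-loaded cells (60 min, 37 °C) were washed four times and treated with thapsigargin (1 μM final) for 5 min. The Ca2+ mobilization assay was then run with agonist concentration series, with untreated controls in parallel on the same plates. The Fluo-3 read was FMAX − F0. N = 3 experiments, five replicates per dose.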

[9] = tested on: sarco/endoplasmic reticulum calcium ATPase (SERCA); type: cell-based; conditions: all four OT receptor cell lines, thapsigargin pretreatment
Summary of the method: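 Cells were incubated with FMP Blue in Locke's buffer at 37 °C for 40 min. Thapsigargin was added, followed by 5 min more incubation. The membrane potential assay was then run with agonist concentration series. Fluorescence was read at ex 530/em 565 nm every 2 s for 200 s after a 60 s baseline. Response was FMIN − F0.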

[10] = biological target: Human Kappa-opioid (κO) receptor (Homo sapiens, UniProt P41145); experiment: Membrane potential assay in κOR-CHO cells; type: cell-based; conditions: κOR-CHO cells pretreated with pertussis toxin
Gi/o = type: cell-based; conditions: PTX 150 ng/ml

Chain of Human Kappa-opioid (κO) receptor (P41145 whole entry): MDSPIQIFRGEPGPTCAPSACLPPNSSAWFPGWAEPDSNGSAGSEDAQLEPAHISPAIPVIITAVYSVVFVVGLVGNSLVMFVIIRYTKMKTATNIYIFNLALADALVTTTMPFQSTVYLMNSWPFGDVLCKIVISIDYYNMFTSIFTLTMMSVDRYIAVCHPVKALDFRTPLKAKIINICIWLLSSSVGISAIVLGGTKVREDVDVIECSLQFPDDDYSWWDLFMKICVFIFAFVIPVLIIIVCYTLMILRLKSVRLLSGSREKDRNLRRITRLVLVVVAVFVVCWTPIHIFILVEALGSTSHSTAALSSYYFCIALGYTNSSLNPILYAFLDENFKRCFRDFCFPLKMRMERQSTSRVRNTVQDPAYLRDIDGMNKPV

In the case of `NC(=O)CC[C@@H]1NC(=O)[C@H](Cc2ccccc2)NC(=O)[C@H](Cc2ccc(O)cc2)NC(=O)[C@@H](N)CSSC[C@@H](C(=O)N2CCC[C@H]2C(=O)N[C@@H](CCCN=C(N)N)C(=O)NCC(N)=O)NC(=O)[C@H](CC(N)=O)NC1=O` [AVP, arginine vasopressin], the EC50 [1] is reported as 49.8 nM.
For `Clc1ccccc1C(c1ccccc1)(c1ccccc1)n1cccn1` [TRAM-34], the “inhibition of SKA-31 hyperpolarization” value ([2]; 300 nM TRAM-34 pretreatment) is listed as 92%, the “inhibition of AVP induced hyperpolarization” value [3] is listed as 61% and the “effect on hyperpolarizing response to KCa3.1 channel opener SKA31” value [4] is listed as “inhibited”. The “effect on hyperpolarizing response to KCa3.1 channel opener SKA31” value [5] was “inhibited”, the “inhibition of AVP induced hyperpolarization” value [6] was 33% and the “inhibition of SKA-31 hyperpolarization” value ([7]; 300 nM TRAM-34 pretreatment) was 78%. The “inhibition of AVP induced hyperpolarization” value [7] was 25%, the “inhibition of Leu^8-OT induced hyperpolarization” value [7] was 38% and the “inhibition of Pro^8-OT induced hyperpolarization” value [7] was 37%.
For `CC(C)(O)[C@H]1O[C@H]2CC[C@@]3(C)[C@@](O)(CC[C@H]4Cc5c([nH]c6ccccc56)[C@@]43C)C2=CC1=O` [paxilline], the “block of NS-1619 evoked hyperpolarization” value ([2]; 30 μM paxilline) was 72%, the “inhibition of AVP induced hyperpolarization” value [2] was 20% and the “inhibition of Leu^8-OT induced hyperpolarization” value [2] was 46%. The “inhibition of Pro^8-OT induced hyperpolarization” value [2] was 35%, the “inhibition of AVP induced hyperpolarization” value [3] was 52% and the “effect on BKCa activator NS-1619 response” value [4] was “inhibited”. The “effect on BKCa activator NS-1619 response” value [5] was “inhibited”, the “inhibition of AVP induced hyperpolarization” value [6] was 20% and the “block of NS-1619 evoked hyperpolarization” value ([7]; 30 μM paxilline) was 80%. The “inhibition of AVP induced hyperpolarization” value [7] was 13%, the “inhibition of Leu^8-OT induced hyperpolarization” value [7] was 38% and the “inhibition of Pro^8-OT induced hyperpolarization” value [7] was 39%.
With `C/C=C(/C)C(=O)O[C@H]1C(C)=C2[C@H]([C@@H]1OC(=O)CCCCCCC)[C@@](C)(OC(C)=O)C[C@H](OC(=O)CCC)[C@@]1(O)[C@H]2OC(=O)[C@@]1(C)O` [thapsigargin] the “effect on AVP and OT-analog evoked increases in Ca2+” value [8] was “blocked” and the “effect on hyperpolarization produced by AVP, Leu^8-OT, and Pro^8-OT” value [9] was “eliminated”.
In the case of Pertussis toxin, the “effect on DynorphinA1-13-NH2 hyperpolarizing response” value [10] is reported as “abolished”, the “effect on AVP induced hyperpolarization” value (Gi/o; any of the four cell lines (mOTR, tOTR, qOTR, hOTR)) is reported as “did not inhibit” and the “effect on Leu^8-OT induced hyperpolarization” value (Gi/o; tOT or qOT receptor cell lines) is reported as “did not inhibit”. The “effect on Pro^8-OT induced hyperpolarization” value (Gi/o; tOT or qOT receptor cell lines) was “did not inhibit”.
In the case of “apamin: selective inhibitor of SKCa channels (CNCKAPETALCARRCQQH-NH2; disulfide 1-11, 3-15; UniProt P01500 28-45, looked up)”, the “inhibition of AVP induced hyperpolarization” value [2] is reported as “did not significantly affect”, the “inhibition of Leu^8-OT induced hyperpolarization” value [2] is reported as at most 15% and the “inhibition of Pro^8-OT induced hyperpolarization” value [2] is reported as at most 15%. The “inhibition of AVP induced hyperpolarization” value ([2]; listed as Apamin) was at most 15%, the “inhibition of AVP induced hyperpolarization” value [3] was “did not significantly affect” and the “inhibition of AVP induced hyperpolarization” value ([3]; listed as Apamin) was at most 15%. The “contribution to (inhibition of) Leu^8-OT induced membrane hyperpolarization” value ([4]; apamin pretreatment) was at most 15%, the “contribution to (inhibition of) Pro^8-OT induced membrane hyperpolarization” value ([4]; apamin pretreatment) was at most 15% and the “contribution to (inhibition of) Leu^8-OT induced membrane hyperpolarization” value ([5]; apamin pretreatment) was at most 15%. For the same compound, the “contribution to (inhibition of) Pro^8-OT induced membrane hyperpolarization” value ([5]; apamin pretreatment) was at most 15%, the “inhibition of AVP induced hyperpolarization” value [6] was “did not significantly affect” and the “inhibition of AVP induced hyperpolarization” value ([6]; listed as Apamin) was at most 15%. For the same compound, the “inhibition of AVP induced hyperpolarization” value [7] was “did not significantly affect”, the “inhibition of Leu^8-OT induced hyperpolarization” value [7] was at most 15% and the “inhibition of Pro^8-OT induced hyperpolarization” value [7] was at most 15%. The “inhibition of AVP induced hyperpolarization” value ([7]; listed as Apamin) was at most 15%.
